# DYRK1A inh = blocks rat Dyrk1A kinase activity; 0.43% of 310,000 active; AID 504441; ADP-Glo luminescence, NFATc1 peptide; inhibition, % at 12.5 µM; in the data active = inhibition above about 50%;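 also: plate controls were vehicle with enzyme for no effect and no enzyme for full effect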
# GSK3 alpha inh = blocks human GSK-3 alpha kinase | 0.1% of 320,000 active | ADP-Glo luminescence, 60 min | inhibition, % at 10 µM | AID 2650;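 active = more than half of replicates show inhibition above 20%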;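 also: GST-tagged GSK-3 alpha with peptide substrate and 25 µM ATP; 0% = DMSO neutral wells and 100% = GW8510 positive control wells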
# STK33 kinase inh = inhibitors of human STK33 kinase. Q9BYT3. purified STK33, MBP phosphorylation, ADP-Glo luminescence. inhibition, % at 10 µM. 0.073% of 320,000 active. AID 2661;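 active = inhibition at or above 25%, using the most active replicate where run in duplicate; inactive = inhibition below 25%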
# Target sequence (Q9BYT3 whole entry, looked up): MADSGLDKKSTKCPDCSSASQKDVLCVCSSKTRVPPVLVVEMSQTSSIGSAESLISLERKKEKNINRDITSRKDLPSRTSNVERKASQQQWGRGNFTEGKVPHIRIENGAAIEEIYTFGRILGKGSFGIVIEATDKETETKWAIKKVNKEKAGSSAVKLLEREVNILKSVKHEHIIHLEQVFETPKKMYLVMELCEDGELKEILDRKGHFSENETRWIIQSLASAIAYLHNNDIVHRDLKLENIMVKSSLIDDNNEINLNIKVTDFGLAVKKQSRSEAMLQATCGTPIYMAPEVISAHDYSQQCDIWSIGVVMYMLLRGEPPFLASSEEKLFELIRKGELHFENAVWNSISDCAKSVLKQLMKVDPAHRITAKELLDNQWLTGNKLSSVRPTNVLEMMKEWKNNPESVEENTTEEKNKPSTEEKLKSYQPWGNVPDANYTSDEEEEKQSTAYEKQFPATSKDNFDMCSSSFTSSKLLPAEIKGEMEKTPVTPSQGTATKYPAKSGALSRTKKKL
# CDK5 inh = CDK5/p35 (human) kinase inhibition. Recombinant CDK5/p35, ADP-Glo luminescence, 60 min. 0.01% of 330,000 active. inhibition, % at 10 µM. Q00535+Q15078;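 active = highest replicate inhibition of at least 50% and at least 75% of replicates reaching 50%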;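 also: plate controls were DMSO neutral control for no effect and GW8510 at 10 µM for full effect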
# GSK3B inh = inhibitors of human GSK3beta kinase | GST-GSK3beta kinase, ADP-Glo luminescence, 60 min; stronger effect = lower value | 0.038% of 300,000 active | P49841 | activity score (negative = inhibition), % at 10 µM;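 active = more than half of replicate wells score below -50%, meaning over 50% inhibition versus plate controls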;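 also: 0% = median DMSO wells and -100% = median GW8510 positive control wells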
#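 Test system: GST-tagged human GSK3beta kinase, cell-free; evaluation: activity score scaled between in-plate DMSO and GW8510 controls; measured by: ADP-Glo luminescence; incubation: 60 min reaction, RT; benchmarks: DMSO and 20 µM GW8510; reagent: peptide substrate plus 25 µM ATP (final); medium: Tris/MgCl2 kinase buffer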
# ADP-Glo artifact = counter-screen for Dyrk1A inhibitors: ADP-Glo luciferase artifacts. shares compounds with DYRK1A inh. ADP-Glo luciferase artifact assay, no Dyrk1A, luminescence. AC50, µM (highest dose often 12 µM), for the others: at the highest dose activity change, negative = inhibition. 1,300 tested, under 10 active;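 active = fitted half-maximal dose AC50 no more than ten times the top valid tested dose, with luminescence dropping as dose rises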
# The depositor's hits bear a star; . = no result given. Many of the other results were omitted from the sample, so hits are more common in it than they were.
SMILES,DYRK1A inh,GSK3 alpha inh,STK33 kinase inh,CDK5 inh,GSK3B inh,ADP-Glo artifact
COc1cc(/C=N/NC(=O)c2sc(N)c(C#N)c2C)cc(Br)c1O,6.0,61.8*,1.4,0.8,-10.6,.
COCCCC1CCN(C(=O)C2CCC(=O)N(Cc3cccc(F)c3)C2)CC1 (stereo unspecified),-6.7,-1.2,-0.3,0.2,-2.8,.
CC1CCc2nc(NC(=O)c3ccc(N4C(=O)CCC4=O)cc3)sc2C1 (stereo unspecified),56.5*,0.8,1.9,0.4,1.5,6.1%
Cc1nc(N)sc1-c1csc(Nc2ccccc2)n1,52.0*,3.2,-0.1,0.3,-1.7,7.6%
CC(=O)Nc1nc(C)c(-c2csc(Nc3ccc(O)cc3)n2)s1,76.4*,24.3,12.9,3.0,.,7.6%
O=C(NN1C(=O)/C(=C\c2ccc(O)c([N+](=O)[O-])c2)SC1=S)c1ccccc1Cl,79.1*,-4.6,0.1,1.2,5.8,5.5%
O=C(Nc1ccc(Cl)cc1)c1csc(-c2ccncc2)n1,50.8*,-1.4,1.8,4.0,-4.3,11.2%
O=C(Nc1ccc2ccccc2n1)c1ccccc1,51.1*,-1.6,0.6,1.4,0.3,8.1%
O=C1CCCC2=C1Sc1ccc(Cl)cc1N2,54.2*,8.1,-1.1,-0.6,-5.4,8.6%
COc1ccc2c(c1)CC/C(=C\C=C\c1ccccc1OC)C2=O,-0.6,-5.0,0.7,0.3,-2.8,.
Cc1cccc(NC(=S)NNC(=O)c2csc3c2CCC(C)C3)c1 (stereo unspecified),61.9*,.,.,0.3,-0.5,10.0%
Cc1sc(NC(=O)c2ccco2)nc1-c1ccccc1,52.2*,-3.0,3.3,1.5,3.5,10.0%
Oc1ccc(/C=N/n2c(-c3ccccc3)n[nH]c2=S)cc1Br,55.8*,10.1,7.9,7.9,-5.8,11.2%
COc1ccccc1NC(=S)N/N=C/c1cccc(C)c1,-0.6,-3.0,-1.1,0.6,6.5,.
Cc1ccc(S(=O)(=O)/N=C2\C=C(NS(=O)(=O)c3ccccc3)C(=O)c3ccccc32)c(C)c1,7.2,.,.,4.1,.,.
C=CCc1ccc(OCCOc2ccc(/C=N/n3cnnc3)cc2OCC)c(OC)c1,60.1*,-5.4,-1.2,0.8,1.7,10.4%
Cc1n[nH]c(C)c1N=Nc1ccc(Br)cc1,33.8,2.4,2.5,0.5,1.0,.
O=C(CNS(=O)(=O)c1ccc(Br)cc1)NC1CCCC1,-11.8,-1.2,1.3,-0.1,2.6,.
CNc1nc2c(N)ncnc2n1[C@H]1O[C@@H](CO)[C@H](O)[C@@H]1O,90.9*,1.1,3.0,12.8,-5.9,8.5%
COc1ccccc1NC(=S)N/N=C/c1ccc(O)cc1,51.0*,8.2,4.7,4.4,-0.5,11.3%
CC1CN(C(=O)CCC(=O)NCc2ccccc2)c2ccccc2S1 (stereo unspecified),-2.5,0.3,-0.8,-1.5,1.4,.
Oc1c(Br)cc(/C=N/n2c(-c3ccccc3)n[nH]c2=S)cc1Br,1.4,5.2,-12.5,2.3,-2.4,.
Fc1ccc(-c2nnc3sc(C4COc5ccccc5O4)nn23)cc1 (stereo unspecified),67.5*,5.3,-0.9,-0.4,4.7,7.4%
Cc1ccccc1C(=O)N1CCN(c2ccc(NC(=O)c3cccc(OC(C)C)c3)cc2)CC1,59.7*,-2.7,-0.5,-0.1,0.8,6.8%
NS(=O)(=O)c1ccc(Nc2nc(-c3ccc(O)cc3O)cs2)cc1,68.0*,60.5*,16.8,15.6,-28.5,7.4%
SMILES,DYRK1A inh,GSK3 alpha inh,STK33 kinase inh,CDK5 inh,GSK3B inh,ADP-Glo artifact
Cc1ccnc(NC(=O)c2cccc(S(=O)(=O)N3CCN(c4ccccc4)CC3)c2)c1,60.2*,-2.0,0.4,3.0,1.5,6.0%
Cc1ccc(/C=N/NC(=O)CNC(=O)c2cccc([N+](=O)[O-])c2C)o1,-2.8,-4.9,-2.4,1.8,2.1,.
Cc1ccc(C2N(c3cccc(Cl)c3)C(=O)N3CCCN23)cc1 (stereo unspecified),7.7,1.4,0.8,1.2,-2.4,.
CCCN(CCC)CCCNC(=O)c1cc2cc3ccc(OC)cc3nc2o1,37.3,9.5,-0.4,1.2,-7.0,.
O=C(Nc1ccc(Cl)cc1)c1csc(-c2ccccc2)n1,-2.8,-2.7,0.8,0.3,-1.4,.
CCOCCOc1nc2c(c(=O)n(C)c(=O)n2C)n1Cc1ccc(C)cc1,60.0*,0.0,-0.2,0.4,-1.8,9.4%
CCNC(=O)NC(=O)C(C)OC(=O)CCCc1nc2ccccc2s1 (stereo unspecified),-2.4,2.2,0.7,2.0,3.6,.
Cc1ccc(NC2=C(N3CCCCC3)C(=O)c3ccccc3C2=O)cc1,51.6*,-0.8,-1.2,-0.3,0.2,8.7%
O=C(Nc1cccnc1)c1ccc2c(c1)C(=O)N(CC1CCCO1)C2=O (stereo unspecified),-1.6,.,-1.1,0.7,4.2,.
COc1ccccc1N1C(=O)c2ccc(C(=O)Nc3nccs3)cc2C1=O,-2.9,0.1,0.5,-0.4,-3.6,.
CCOC(=O)c1c(C)[nH]c(C(=O)OCC(=O)Nc2sccc2C(N)=O)c1C,3.6,-0.4,6.5,0.9,0.7,.
Cc1ccc(Sc2sc(=O)n(C)c2S(=O)(=O)c2ccc(C)cc2)cc1,1.4,-1.7,-0.1,-1.3,0.1,.
COc1ccc2c(c1O)C(=O)c1ccccc1C2=O,.,-1.3,0.4,.,4.7,.
COc1ccc(S(=O)(=O)/N=C2\C=C(Nc3ccc(O)cc3)C(=O)c3ccccc32)cc1,32.0,5.8,5.7,5.1,-4.6,.
CCOC(=O)c1cnc2ccc(C(=O)OC)cc2c1Nc1ccc(C(=O)O)cc1,15.0,14.2,2.8,-0.7,0.3,.
Cc1nc(NC(=O)c2ccccc2)sc1-c1csc(N)n1,59.6*,2.7,5.0,-0.7,-0.8,8.2%
N#CC(C#N)=C1C=CC=CN1/C(=C\c1ccco1)C(=O)c1ccccc1,62.6*,1.4,2.8,0.2,.,6.4%
COc1ccc(/C=C2\SC(N3CCCCC3)=NC2=O)cc1,67.5*,1.7,2.1,0.2,3.3,12.4%
O=C(O)c1ccc(-n2cc(-c3cc4ccccc4oc3=O)[nH]c2=S)cc1,66.6*,.,.,5.7,.,9.2%
CN(C(=O)CSc1nnc(C(F)(F)F)n1N)C1CCS(=O)(=O)C1 (stereo unspecified),-0.2,0.4,-1.0,-0.2,-0.2,.
COc1c(C)cccc1C(=O)Nc1ccc(N2CCN(C(=O)c3ccccc3C)CC2)cc1,8.0,-3.0,-1.4,0.0,3.9,.
CCN1CCN(c2nc(-c3ccccc3Cl)nc3ccccc23)CC1,15.2,3.2,0.8,-0.8,-4.0,.
COc1cc(/C=C2\SC(=S)N(NC(=O)c3cccc(O)c3)C2=O)ccc1O,61.4*,2.4,0.5,3.2,-8.9,5.0%
Fc1ccc(C2Nc3cccc4cccc(c34)N2)cc1,52.5*,1.0,0.2,2.1,2.2,9.3%

# Screening data (PubChem BioAssay)
